Compound activity deposited in PubChem by several laboratories.
Dynein cargo inh: inhibitors of GR-EGFP nuclear translocation, primary screen, dynein cargo transport inhibitor project, imaging, high-content, 3617.4 mouse cells; 220,000 tested, 0.47% active; test concentration mostly 20 µM; stimulated with dexamethasone, 1 µM; active compounds read low; z-score, hits read low;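 active = plate z-score of nuclear minus cytoplasmic receptor signal below a set negative limit, without overly bright fluorescence or cell loss, cut at about -3.5 in these data, passing the limit was not always enough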;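 also: z-score of nuclear minus cytoplasmic ring GR-EGFP intensity difference per well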
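Buffer or medium: tet-free, stripped-serum medium; reagent: dexamethasone at 1.0 µM final, 30 min; incubation: 48 h induction, 1 h compound, 30 min dex at 37 °C; measured by: formaldehyde fixation, Hoechst nuclear stain, 10x automated fluorescence imaging; read-out: nuclear-to-cytoplasmic GR-EGFP distribution per well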
Lmaj promast: Leishmania major promastigote growth inhibition, primary screen. inhibition, % at 10 µM. 200,000 tested, 9% active. Leishmania major promastigotes, resazurin fluorescence viability; in the data active = inhibition above about 50%;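 also: promastigotes grown with compound for 44 hours at 28 °C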
CHOP inhibitor: inhibitors of CHOP promoter induction, primary screen, cell-based, unfolded protein response, luciferase reporter; CHO-K1 CHOP-promoter luciferase, tunicamycin-induced, 15-18 h; inhibition, % at 10 µM; 220,000 tested, 3.8% active; AID 2732, 2010;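 active = compounds that reduced the stress-induced luciferase reporter signal by more than about 70% of percent inhibition, limit read from the data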;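 also: 0% = tunicamycin plus vehicle and 100% = wells without tunicamycin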
MT stabilize HCS: microtubule stabilizers in HeLa cells, primary screen, imaging, high-content imaging. HeLa tubulin immunostaining HCS, 24 h; share of cells brighter than vehicle mean+2SD. AID 2205, 2009. 200,000 tested, 0.83% active. % tubulin-high responders, % at 10 µM;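 active = plate Z-score above 3 for both tubulin-high and condensed-nucleus cell shares, with cell loss under 80%, at 10 µM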;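 also: anti alpha tubulin signal scored within the nucleus-defined area of each cell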
Autophagy mod: autophagy modulators in MEF cells, primary screen, imaging, high-content, MEF GFP-LC3; MEF GFP-LC3 puncta imaging; test concentration mostly 10 µM; calls only at 10 µM (by protocol); 190,000 tested, 0.98% active; AID 463193, 2010;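 active = percentage of spot-positive cells more than 3 SD above its plate mean, without a fluorescence outlier flag or 80% toxicity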;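 also: spot-positive cell cutoff set from DMSO-treated cells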
bCat nuc transl: modulators of beta-catenin nuclear translocation, primary screen, imaging, HeLa cells, immunofluorescence, high-content | 190,000 tested, 0.3% active | nuclear translocation activity, % at 5 µM;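 active = nuclear translocation activity above 50% at 5 µM, with a well cell count of 50 or more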;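 also: per-cell ratio of nuclear to cytoplasmic median beta-catenin stain intensity; plate controls were DMSO negative control for no effect and GSK-3 inhibitor IX positive control for full effect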
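System: Human HeLa cells, endogenous beta-catenin | Compound dosing: 5 µM primary, 0.02–20 µM confirmation | Timing: 24 h compound exposure at 37°C, 5% CO2 | Measured by: Fluorescence imaging of beta-catenin antibody stain plus DAPI | Read-out basis: % activation of per-cell nuclear versus cytoplasmic median beta-catenin signal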
An asterisk follows results filed as active; i = inactive; x = no result shown; + = active, no number. Only some compounds are listed: those with a hit (about 12% of all), similar ones and a draw of the others.

SMILES	Dynein cargo inh	Lmaj promast	CHOP inhibitor	MT stabilize HCS	Autophagy mod	bCat nuc transl
COc1cc(/C=C(\C#N)c2nc3ccc(C)cc3[nH]2)c([N+](=O)[O-])cc1OC	-0.683	98.2*	2.3	3.5	i	-1.2
Cc1ccc(NC(=O)C2(c3ccccc3)CCOCC2)c([N+](=O)[O-])c1	0.48	-5.5	12.2	1.1	i	-0.1
Cc1cc(OCC(=O)N(C(C)C)C(C)C)ccc1Cl	-0.534	-0.4	14.6	1.6	i	1.7
CCOC(=O)COc1nc2c(c(-c3ccco3)c1C#N)CCc1ccccc1-2	-0.815	x	8.9	x	x	-0.1
COc1ccc(-c2nc(C(N)=O)c3[nH]c(=O)n(-c4cccc(Cl)c4)c3n2)cc1OC	0.0836	60.2*	95.3*	1.5	i	x
COc1ccccc1C(=O)C1CCCN(Cc2ccc3c(c2)OCCO3)C1 (centres undefined)	1.13	x	13.6	x	x	0.1
CCOC(=O)c1ccc(NC(=S)N2CCSC2c2ccc(Br)cc2)cc1 (centres undefined)	-0.461	86.7*	46.6	2.4	i	0.5
CC(=O)c1ccc(OCC(O)CN2C(C)CCCC2C)cc1 (centres undefined)	0.0746	71.9*	26.8	1.5	i	-1.4
CCc1ccccc1NC(=S)N(CCN1CCOCC1)Cc1ccccc1F	-0.68	7.9	10.2	4.6	i	2.3
Cc1cccc2cc3c(NC(=O)CC(C)C)nn(C)c3nc12	0.301	0.2	48.6	3.6	i	0.0
Cc1cc(C(F)F)nn1CC(=O)NCc1ccccc1F	0.33	-6.9	5.6	2.3	i	0.6
CCN(CC)CCOc1c(C)cccc1Cl	-0.351	-5.8	20.4	2.3	i	-0.9
O=C(CSc1nnc2c3cc(F)ccc3nc(-c3ccccc3)n12)N1CCOCC1	0.108	-2.0	x	2.3	i	x
CN(c1ccc([N+](=O)[O-])cc1C(N)=O)C1CCCCC1	1.12	-4.1	1.0	1.6	i	-0.6
O=C(NC(=S)NC1CCCCCC1)c1cncc(Br)c1	0.44	61.4*	17.8	2.4	i	-4.8
CC1CC(C)CN(CCCNC(=O)c2csc3c2CCCC3)C1 (centres undefined)	1.99	92.5*	9.2	1.2	i	-0.3
O=C(CSc1nc2c(sc3ccccc32)c(=O)n1CCCN1CCOCC1)NC1CCCC1	0.0269	2.9	0.5	2.4	i	-0.9
Cc1ccc(NC(=O)Cn2cncc2-c2ccc([N+](=O)[O-])cc2)cc1C	0.651	-4.3	81.4*	2.3	i	6.8
C#CCOc1ccc(C2C3=C(COC3=O)Nc3cc4c(cc32)OCO4)cc1OC (centres undefined)	0.573	16.8	-39.5	1.6	i	61.0*
CCCn1c(N2CCN(Cc3ccc(Cl)cc3)CC2)nc2ccccc21	0.534	54.7*	56.3	2.3	i	0.7
C/C=C/C(=O)Nc1cccc(C2=NOC3(C2)C[C@@H](C(N)=O)N(C(=O)/C(C)=C/C)C3)c1 (some centres undefined)	-0.564	x	11.4	x	x	-2.4
O=c1cc(N2CCCCCC2)[nH]c(=O)n1-c1ccccc1Cl	-0.459	-3.6	-4.7	1.2	i	-1.2
COCC(C)NC(=O)c1oc2c(c1C)C1(CCC2)SCCS1 (centres undefined)	-0.45	1.6	-3.6	3.8	i	-1.5
CC(=O)N1CCCc2cc(S(=O)(=O)N(C)CCC#N)ccc21	0.0365	-5.3	-32.1	4.5	i	-0.9
COc1ccccc1C1/C(=C(\O)c2c(C)nc3c(C)cccn23)C(=O)C(=O)N1CCCN(C)C (centres undefined)	-0.715	-1.9	x	2.9	i	x
SMILES	Dynein cargo inh	Lmaj promast	CHOP inhibitor	MT stabilize HCS	Autophagy mod	bCat nuc transl
O=C(C1CC(c2ccc(F)cc2)=NO1)N1CCN(Cc2ccccc2)CC1 (centres undefined)	1.66	88.6*	43.1	3.4	i	x
Cc1cc(C)c(C(=O)COC(=O)CCNS(=O)(=O)c2c(Cl)cccc2Cl)cc1C	0.745	73.5*	28.8	1.5	i	x
CCOC(=O)c1sc(NC(=O)CSc2nc3c(cc2C#N)CCCCCC3)c(C#N)c1C	-0.459	-7.5	71.5*	2.5	+	0.3
CCC1CSC(Nc2ccc(C(=O)/C=C/c3ccc(Br)cc3)cc2)=N1 (centres undefined)	1.54	97.5*	89.4*	3.5	i	x
COc1ccc2c(=O)c3c(=O)n(Cc4ccco4)c(C(C)C)nc3oc2c1	0.309	8.9	23.9	3.9	i	0.4
Cc1ccc(Nc2ncc3c(n2)CC(C)(C)CC3=O)cc1	-0.356	0.9	5.5	1.6	i	-3.7
O=C(CCCn1cnc([N+](=O)[O-])n1)Nc1ccc(F)c(Cl)c1	-0.81	83.4*	-1.9	1.5	i	-4.3
CCOC(=O)Cc1c(C)nc2c(-c3cccc(Br)c3)c[nH]n2c1=O	-0.0371	-6.4	18.6	2.3	i	0.3
O=C(Nc1ccc([N+](=O)[O-])cc1)c1nc[nH]c1C(=O)NC1CCCCC1	0.487	64.0*	56.9	2.4	i	-1.5
CCNC(=S)N(Cc1cc2cc(C)c(C)cc2[nH]c1=O)C1CCCC1	-0.616	26.8	25.4	1.6	i	0.4
CCCCC(=O)NC(c1cccs1)c1cc(Cl)c2cccnc2c1O (centres undefined)	-0.123	98.5*	97.2*	5.7	i	2.3
COc1ccc(NC(=O)N(Cc2cc3ccc(OC)cc3[nH]c2=O)CC2CCCO2)cc1 (centres undefined)	-0.372	3.8	-12.0	12.7*	i	0.8
Cn1c(=O)c2nc(Cl)n(Cc3ccc(Cl)cc3Cl)c2n(C)c1=O	-0.941	0.7	x	1.1	i	x
CCCCc1ccc(NC(=O)CSC2=C(C#N)C(c3ccco3)C3=C(CCCC3=O)N2)cc1 (centres undefined)	-1.75	8.3	34.5	2.7	i	0.3
CN1CCN(C(=O)C2(NC(=O)Nc3ccccc3Cl)CCCCC2)CC1	-0.318	14.9	15.8	3.8	i	x
Nc1cc(=O)[nH]n1C1CCCC1	-0.86	-13.6	7.9	2.4	i	-3.0
Cc1cccc(CS(=O)(=O)Cc2ccc(C(=O)NCc3ccco3)o2)c1	1.17	79.7*	18.9	4.8	i	0.2
Cc1cccc(NC(=O)CN(C)S(=O)(=O)c2ccc(Br)cc2)n1	-1.48	0.3	25.2	2.3	i	x
CCc1cc2c(CN3CCN(CCO)CC3)cc(=O)oc2cc1O	0.0249	4.5	12.1	1.9	i	-1.0
N#CC1=C2SCC(O)(c3ccccc3)N2C(=O)CC1c1ccccc1F (centres undefined)	1.42	98.8*	-8.6	47.3*	i	x
CCNCc1cc(Cl)c(OCc2ccccc2)c(OCC)c1	-0.638	99.6*	-9.6	1.1	i	0.4
COc1cc2c(cc1OC)C(COc1ccccc1OC)N(C(=O)C(C)C)CC2 (centres undefined)	-0.657	-1.5	15.3	1.9	i	x
CSc1nnc2n(-c3ccc(C)cc3)c(=O)c3c4c(sc3n12)COC(C(C)C)C4 (centres undefined)	0.706	5.8	80.9*	2.2	i	x
